Screening data (PubChem BioAssay)
Most compounds without a hit are left out; they make up all but 1.8% or so of the library.
CHRM4 antagonist: CHRM4 antagonism in calcium assay. inhibition, % at 3 µM. AID 624125. CHO-hM4 cells, ACh EC80, Fluo-8 calcium fluorescence. actives 0.73% (n = 360,000). P08173;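 active = inhibition above its plate's cutoff, the mean inhibition of sample wells plus 3 SD, cut at about 27% in these data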;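 also: 0% = acetylcholine EC80 with DMSO and 100% = DMSO without agonist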
M4 PAM: CHRM4 positive allosteric modulation | actives 0.4% (n = 360,000) | CHO-K1 hM4/Gqi5, Fluo-8 calcium fluorescence, ACh EC20; 0% = ACh EC20, 100% = maximal ACh | activation, % at 3 µM | P08173;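 active = activation above its plate's cutoff, the mean activation of sample wells plus 3 SD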
M4 ag: CHRM4 agonism in calcium assay | CHO-K1 hM4/Gqi5, Fluo-8 calcium fluorescence; vehicle 0%, full acetylcholine response 100% | actives 0.14% (n = 360,000) | activation, % at 3 µM;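 active = activation above the run mean over all test wells plus 3 SD, cut at about 32% in these data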;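 also: peak over basal fluorescence ratio per well then scaled between controls; 0% = DMSO wells and 100% = acetylcholine at EC100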
CHRM5 antagonist: antagonists of human muscarinic M5 receptor (CHRM5); actives 0.59% (n = 360,000); CHO-hM5 cells, Fluo-8 calcium fluorescence, ACh EC80; P08912; AID 624040; inhibition, % at 3 µM;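 active = inhibition above a per-plate cutoff, the mean of that plate's test compounds plus 3 SD, cut at about 27% in these data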;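 also: 0% = acetylcholine EC80 with DMSO and 100% = DMSO without agonist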
Target sequence (P08912 whole entry, looked up): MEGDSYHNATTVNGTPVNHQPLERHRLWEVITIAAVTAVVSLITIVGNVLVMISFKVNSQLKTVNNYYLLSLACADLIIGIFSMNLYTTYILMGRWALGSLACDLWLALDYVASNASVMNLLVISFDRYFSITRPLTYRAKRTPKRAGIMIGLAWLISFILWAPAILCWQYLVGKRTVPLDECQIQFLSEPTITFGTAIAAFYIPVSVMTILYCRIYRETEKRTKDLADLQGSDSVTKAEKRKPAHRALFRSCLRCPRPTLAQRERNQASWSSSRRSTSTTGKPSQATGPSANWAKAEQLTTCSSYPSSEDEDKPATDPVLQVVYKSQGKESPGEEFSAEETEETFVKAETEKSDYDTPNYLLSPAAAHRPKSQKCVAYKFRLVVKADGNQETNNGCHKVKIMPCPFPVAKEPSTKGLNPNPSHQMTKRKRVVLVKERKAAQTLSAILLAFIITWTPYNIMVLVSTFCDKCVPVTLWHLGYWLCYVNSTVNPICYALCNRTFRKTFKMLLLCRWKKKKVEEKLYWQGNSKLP
CHRM5 agonist: CHRM5 agonism in calcium assay; actives 0.19% (n = 360,000); activation, % at 3 µM; CHO-K1 hM5 cells, Fluo-8 calcium fluorescence; 0% DMSO wells, 100% maximal acetylcholine response;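 active = activation above the run's mean over test compounds plus 3 SD, cut at about 23% in these data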;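 also: signal is peak over basal fluorescence ratio across the kinetic read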
CHRM5 PAM: positive allosteric modulators of human muscarinic M5 receptor. P08912. activation, % at 3 µM. CHO-K1 hM5, Fluo-8 calcium, ACh EC20 PAM; 0% = ACh EC20, 100% = ACh EC100. actives 0.3% (n = 360,000);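 active = activation above the run cutoff, the mean activation of all test compounds plus 3 SD, cut at about 18% in these data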
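Assay system – human M5 receptor in CHO-K1 cells · Read-out – % activation, ACh-normalized · Technique – Fluo-8 calcium fluorescence · Dosing – single-point, 3 µM nominal · Incubation – Fluo-8 loading 80 min at 37 °C plus 30 min room temperature · Repeats – singlicate, one well per test compound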
* = called active by the depositor.

SMILES	CHRM4 antagonist	M4 PAM	M4 ag	CHRM5 antagonist	CHRM5 agonist	CHRM5 PAM
CN(C)CC/C=C1/c2ccccc2COc2ccc(CC(=O)O)cc21	4	-3	0	7	-2	-11
C[N+](C)(C)c1ccc(/C=N/Nc2nc(Cl)c(C#N)c(Cl)c2Cl)cc1	1	-1	3	-4	32*	-5
CC1Cc2ccccc2N1S(=O)(=O)c1cccc(C(=O)NCc2ccco2)c1 (configuration not stated)	-7	0	3	21	-8	-7
CCCCN1C(=O)C(CC(=O)NCCCCc2ccccc2)CC(C(=O)N2CCCCCC2)=C1C (configuration not stated)	-18	-2	6	-2	1	-8
O=C(/C=C/c1ccccc1Cl)N1CCOCC1	-5	2	2	5	1	-2
O=c1[nH]ccc2c(O)cccc12	-2	4	0	7	32*	-16
O=C(C[n+]1cc(-c2ccc(Cl)cc2)n2c1CCC2)N1c2ccccc2Sc2ccccc21	97*	-19	9	99*	-10	-18
CCN(CC)CCN1C(=O)C(=O)/C(=C(/O)c2c(C)[nH]c(C(=O)OC)c2C)C1c1ccc(OC)cc1 (configuration not stated)	3	2	0	3	-1	-2
Cc1ccc(NC(=O)C2c3ccccc3-c3ccccc32)cc1	-2	13	0	11	-1	-8
COc1ccc(C2=Nc3ccccc3N(C(=O)c3ccc4ncccc4c3)C2C(=O)NC2CCCC2)cc1 (configuration not stated)	-24	9	1	-3	-4	3
O=[N+]([O-])c1ccc(NN=Cc2cccc(O)c2)nc1	-10	-2	11	8	6	-7
COCc1cccc(-c2csc(C(C)(O)c3ccccc3)n2)c1 (configuration not stated)	9	-8	3	19	0	-11
Cc1ccccc1NS(=O)(=O)c1ccc(NC(=O)c2ccco2)cc1	-9	-3	4	-14	-2	28*
CN(C)CC/C=C1/c2cc(F)ccc2Sc2ccc(Cl)cc21	96*	-16	4	99*	-19	-29
CC1(C(=O)NCCC#N)CCN1C(=O)Cc1ccc(-c2ccccc2)cc1 (configuration not stated)	-6	-3	7	-3	6	-2
Cc1cc(C)n2nc(C(=O)N/N=C/c3cccc(Cl)c3)nc2n1	1	32*	1	2	0	-3
O=C(Nc1ccc(Br)cc1)c1ccc(F)c(S(=O)(=O)NCc2cccs2)c1	24	-10	12	38*	9	-18
CC(C)NC(=O)CN1CCN(C(=O)c2ccc3oc(CCCc4ccccc4)nc3c2)CC1	-4	23*	3	6	-3	3
CC1(Oc2ccccc2)CCN(Cc2csc3ccccc23)C1 (configuration not stated)	25	-8	0	11	-2	-5
C=CCNc1nc(Nc2ccc(OC)cc2)nc(OC)n1	10	7	-1	-4	-14	18*
CCOc1ccc(CCNC(=O)c2cc(C)on2)cc1OCC	-15	21*	2	-5	-2	-3
COc1ccc(CCNC(=O)c2ccc3c(c2)N(Cc2ccc(C)cc2)CCS3)cc1OC	6	-9	5	39*	-9	-16
Cc1cc2nc(-c3cccc(Br)c3)c(CC3CCCCC3)n2c(C)c1Br	-14	6	1	-5	4	-1
COCOCCn1cc(CN2CCS(=O)(=O)N(Cc3ccc(-c4ccc(OC)cc4)cc3)C(C(C)C)C2=O)nn1 (configuration not stated)	-13	-1	6	3	-1	-1
Cc1cccc(CN2CCN(C3CN(Cc4ccc([N+](=O)[O-])cc4)S(=O)(=O)C3)CC2)c1 (configuration not stated)	-1	-9	13	-2	1	-6
CC(=O)c1ccc(S(=O)c2ccccc2)cc1 (configuration not stated)	-3	34*	2	0	-5	2
Cc1cc(C(=O)OCC(=O)N2CCOCC2)c2ccccc2n1	-10	19*	1	-4	-3	-5
C/C=C(/C)C(=O)OC1CC(C)(C)C[C@H]2C3=CC[C@@H]4[C@@]5(C)CCC(O[C@@H]6O[C@@H](C(=O)O)[C@@H](O)C(O[C@@H]7OC[C@H](O)[C@@H](O)[C@@H]7O[C@@H]7OC(CO)C(O)[C@@H](O)[C@@H]7O)C6O[C@@H]6OC(CO)C(O)C(O)C6O)[C@@](C)(CO)[C@@H]5CC[C@]4(C)[C@]3(C)CC(O)[C@@]12CO (some centres not stated)	26	20	75*	10	-3	-6
